Screening data (PubChem BioAssay)
Sampled rows, rich in hits. Any-hit rate of the full collection: about 2.6%.
SENP6 block – blocks the human protease SENP6; Q9GZR1; Recombinant SENP6 catalytic domain, aminoluciferin luminescence; inhibition, % at 10 µM; 1.8% of 330,000 active; AID 2599;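 active = inhibition above about 50% at the single tested dose, limit read from the data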
SENP8 block-1 – inhibitors of human SENP8 protease; recombinant SENP8, Nedd8 substrate fluorescence; inhibition, % at 20 µM; 0.64% of 360,000 active; AID 602440; in the data active = inhibition mostly above about 40%, no sharp cut-off; inactive = mostly below about 27%
SENP8 block-2 – SENP8 protease inhibition; inhibition, % at 10 µM; Q96LD8; purified SENP8, Z-RLRGG-aminoluciferin cleavage, luminescence; 1.2% of 330,000 active; in the data active = inhibition above about 50%
SENP1 FRET inh – SENP1 (human) catalytic domain inhibition; 0.21% of 360,000 active; recombinant SENP1 catalytic domain, CyPet-SUMO1-YPet FRET cleavage; Q9P0U3; inhibition, % at 10 µM;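 active = inhibition at least 30% at 10 µM, raw YFP signal under a set limit, fluorescence ratio 0.5 to 1.5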
Target sequence (Q9P0U3 419-644 limits assumed): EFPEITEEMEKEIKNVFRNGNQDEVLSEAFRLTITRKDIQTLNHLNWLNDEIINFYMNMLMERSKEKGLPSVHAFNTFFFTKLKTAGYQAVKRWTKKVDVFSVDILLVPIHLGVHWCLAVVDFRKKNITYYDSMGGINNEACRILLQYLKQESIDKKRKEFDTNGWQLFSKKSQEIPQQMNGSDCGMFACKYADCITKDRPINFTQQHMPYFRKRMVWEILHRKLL
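Assay system – human recombinant His6-tagged SENP1 catalytic domain enzyme · Input – SENP1 enzyme, 20 pM final · Buffer or medium – Tris pH 8 buffer plus EDTA, NaCl, BME, BSA, NP40, catalase · Schedule – 50 min reaction at room temperature · Technique – FRET read of cyan and yellow fluorescence · Control set – no-enzyme wells low, DMSO-plus-enzyme wells high control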
SENP7 inh – inhibitors of human SENP7 protease. Q9BQF6. recombinant SENP7, Z-RLRGG-aminoluciferin luminescence, 40 min. inhibition, % at 5 µM. 1.5% of 330,000 active. AID 434973;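 active = inhibition above about 50% at the single test dose, limit read from the data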
Target sequence (Q9BQF6 706-1050 limits assumed): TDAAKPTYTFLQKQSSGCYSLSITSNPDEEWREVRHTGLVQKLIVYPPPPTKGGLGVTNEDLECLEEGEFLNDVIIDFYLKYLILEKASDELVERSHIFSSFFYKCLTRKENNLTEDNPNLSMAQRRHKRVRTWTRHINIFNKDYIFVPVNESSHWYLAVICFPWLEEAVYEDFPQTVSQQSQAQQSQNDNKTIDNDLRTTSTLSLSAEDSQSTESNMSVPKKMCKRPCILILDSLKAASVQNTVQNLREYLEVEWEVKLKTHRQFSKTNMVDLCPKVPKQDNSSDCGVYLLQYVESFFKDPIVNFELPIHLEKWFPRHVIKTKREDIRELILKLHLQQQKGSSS
Platelet DG rel – modulates dense granule release in human platelets; human platelet-rich plasma, SFLLRN dense granule ATP release, luminescence; inhibition, %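 (compounds screened at 7.5 µM in platelet-rich plasma)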; 0.22% of 300,000 active;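 active = mean replicate score, as percent of positive control, at or above 50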
SENP8 confirm – confirmation of human SENP8 protease inhibitors; shares compounds with SENP7 inh; Recombinant SENP8, Z-RLRGG-aminoluciferin luminescence, 60 min; inhibition, % at 12.5 µM; 40% of 6,200 active; AID 488912;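 active = mean inhibition across replicates above about 50%, limit read from the data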
SENP6 confirm – confirmation of human SENP6 protease inhibitors; shares compounds with SENP7 inh; recombinant SENP6, Z-RLRGG-aminoluciferin luminescence; inhibition, % at 12.5 µM; 58% of 6,200 active; AID 488915
SENP7 confirm – confirmation of human SENP7 protease inhibitors; inhibition, % at 12.5 µM; shares compounds with SENP7 inh; 69% of 6,200 active; AID 488917; recombinant SENP7, Z-RLRGG-aminoluciferin luminescence, 40 min
Casp3 SENP sel – inhibits human caspase-3 in SENP selectivity test. shares compounds with SENP7 inh. purified caspase-3, Z-DEVD-aminoluciferin luminescence, 60 min. inhibition, % at 12.5 µM. 60% of 6,200 active. AID 488918;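 active = mean inhibition above about 50%, limit read from the data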
SENP luc ctr – counter-screen for SENP inhibitors: luminescence interference. shares compounds with SENP7 inh. AID 488919. inhibition, % at 12.5 µM. Pre-incubated SENP8/Z-RLRGG-aminoluciferin, luciferase luminescence interference. 39% of 6,200 active;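 active = mean inhibition above about 50% when retested at one dose, limit read from the data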
Numbers stand for hits; – = inactive; · = not tested or not shown.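 The calls were made as follows, unless noted: active = mean inhibition above about 50% in the one-dose retest (limit read from the data); inactive = the rest.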

SMILES	SENP6 block	SENP8 block-1	SENP8 block-2	SENP1 FRET inh	SENP7 inh	Platelet DG rel	SENP8 confirm	SENP6 confirm	SENP7 confirm	Casp3 SENP sel	SENP luc ctr
O=C(/C=C/c1ccccc1O)c1ccc(Cl)cc1	67	–	–	–	–	–	–	55	–	–	56
Cc1ccc(OCC(=O)NCCNC(=O)c2ccco2)cc1C	–	–	–	–	–	–	·	·	·	·	·
CCCCCn1c(=O)[nH]c2cc(C(=O)N3CCN(c4ccc(F)cc4)CC3)ccc2c1=O	·	–	·	–	·	·	·	·	·	·	·
O=C(NNC(=S)Nc1ccccc1Cl)c1ccccc1Br	73	–	73	–	67	–	–	–	–	–	–
O=C(O/N=C1/CCCc2occc21)c1ccc(Cl)cc1Cl	67	–	55	–	73	–	–	–	–	53	–
O=C(Nc1ccc2c(c1)OCO2)c1noc2c1CCCCC2	73.9	–	–	–	59.6	–	62.8	63.4	87.4	66.7	69.0
COC(=O)c1ccc2nc(-c3ccco3)c(Cc3ccc(C)cc3)n2c1	·	–	·	–	·	·	·	·	·	·	·
Cc1ccc(O)c(C2=Nc3ccccc3C2(C)C)c1	71	–	–	–	56	–	–	64	89	–	–
Clc1ccc2nc(N3CCCCC3)[nH]c2c1	59	–	–	–	52	–	–	–	80	72	59
COc1ccc(-c2cc(=O)c3ccccc3s2)cc1	93	–	84	–	–	–	60	91	99	82	59
O=C(NCc1ccccc1)C1C(=O)Nc2ccccc2C(=O)N1c1ccc2c(c1)OCCO2 (centres undefined)	·	–	·	–	·	·	·	·	·	·	·
Cc1csc(NC(C)c2nc3cc(C(F)(F)F)ccc3n2CCCO)n1 (centres undefined)	–	–	–	–	–	–	·	·	·	·	·
O=C(/C=C\Nc1ccc2c(c1)OCO2)c1ccccn1	97	–	96	–	100	58	81	97	99	92	–
CC(=O)Nc1ccc(NC(=O)/C=C/c2ccc3c(c2)OCO3)cc1	–	–	–	–	–	–	·	·	·	·	·
Cc1[nH]n(C(N)=S)c(=O)c1N=Nc1ccc([N+](=O)[O-])cc1Cl	93.7	–	94.6	–	69.9	–	81.0	95.2	98.5	79.3	–
NC(=O)N/N=C(/CCCCCC/C(=N\NC(N)=O)c1ccccc1)c1ccccc1	–	–	–	–	–	–	·	·	·	·	·
C=CCNC(=O)c1cc(Cl)ccn1	–	–	–	–	89	–	–	–	–	–	–
Cc1ccc(NC2Sc3ccccc3NC2=O)cc1 (centres undefined)	77	–	53	–	–	–	53	–	68	57	55
Nc1cccc2c1C(=O)N(CCOc1ccc(F)cc1)C2=O	68	–	–	–	55	–	55	–	85	53	–
Oc1sc(C=Nc2ccc(F)cc2)c2ccccc12	–	–	–	–	–	–	·	·	·	·	·
Cc1ccsc1/C=N\NC(=O)c1ccc2c(c1)OCO2	–	–	–	–	50.3	–	–	–	72.1	74.2	–
O=C(O)C1CCN(Cc2ccccn2)CC1	82.9	–	–	–	–	–	–	–	–	–	–
CCOC(=O)Cn1c(=O)c(-c2ccccc2N)nc2ccccc21	–	–	–	–	–	–	·	·	·	·	·
CC(C)(C)c1ccc(C(=O)c2c[nH]c(C(=O)O)c2)cc1	85	–	78	–	75	–	–	76	95	–	84
CS(=O)(=O)N1CCN(c2nc3ccc(Cl)cc3s2)CC1	–	–	–	–	–	–	·	·	·	·	·
SMILES	SENP6 block	SENP8 block-1	SENP8 block-2	SENP1 FRET inh	SENP7 inh	Platelet DG rel	SENP8 confirm	SENP6 confirm	SENP7 confirm	Casp3 SENP sel	SENP luc ctr
CCc1ccc(NC(=O)CSc2ccc(-c3sc(C)nc3C)nn2)cc1	–	–	–	–	–	–	·	·	·	·	·
COc1ccc(N(C(=O)Cc2cccs2)C(C(=O)NC2CCCCC2)c2cccn2C)cc1 (centres undefined)	–	–	–	–	–	–	·	·	·	·	·
Cn1c(CN2CCN(C(=O)c3ccco3)CC2)nc2cc([N+](=O)[O-])ccc21	–	–	–	–	–	–	·	·	·	·	·
CSc1ccc(-c2sc(Nc3ccccc3)n[n+]2-c2ccccc2)cc1	–	–	–	–	–	–	·	·	·	·	·
O=C(/C=C\Nc1ccc2c(c1)OCO2)c1ccc2c(c1)OCO2	–	–	–	–	86	–	–	–	–	–	–
COc1ccc(N/C=C\C(=O)c2ccc(C)cc2)cc1OC	–	–	–	–	–	–	·	·	·	·	·
COc1cc(/C=C2/C(=N)N3C(SC)=NSC3=NC2=O)ccc1OC(=O)c1ccco1	53	–	64	–	–	–	75	73	92	68	–
COC(=O)[C@H](C)NC(=O)NCc1ccc(F)cc1	–	–	–	–	–	–	·	·	·	·	·
Cc1ccsc1/C=N/NC(=O)c1sccc1C	88.4	–	84.1	–	93.0	–	–	91.5	100.6	93.8	–
CCc1nc2c(OCCOc3ccc(F)cc3)cccn2c1N(C)C(=O)c1cccs1	·	–	·	–	·	·	·	·	·	·	·
O=C(Nc1ccc(C(=O)N2CCCCC2)cc1)Nc1cccc(Cl)c1	67	–	–	–	73	–	–	–	–	–	–
CC(C)(C)C(=O)Nc1cccc(C(=O)c2cccc(NC(=O)C(C)(C)C)c2)c1	–	–	–	–	–	–	·	·	·	·	·
CCOc1ccc(NC(=O)CN2C(=O)NC(CCc3ccccc3)C2=O)cc1OCC (centres undefined)	67.5	–	–	–	–	·	–	–	–	–	–
CCc1nn(CC(=O)NCCCN(CC)c2cccc(C)c2)c(=O)c2cc3occc3n12	–	·	–	·	–	–	·	·	·	·	·
COc1cccc(C(=O)Nc2cccc(OCC(=O)O)c2)c1	–	–	–	–	57.8	–	53.1	–	80.6	84.5	55.8
O=c1c2ccccc2nnn1CSc1ccc2c(c1)OCCO2	–	–	–	–	63	–	72	70	87	72	71
CC(=O)Nc1ccc2nc(NC(=O)c3cccs3)sc2c1	93	–	83	–	92	86	56	87	93	90	–
O=C1C=C(N2CCCCCC2)C(=O)N1c1ccc(Cl)cc1	·	–	·	–	·	–	·	·	·	·	·
